Assay results from ChEMBL document CHEMBL1157592, “Design, synthesis and antimicrobial properties of non-hemolytic cationic alpha-cyclopeptoids” (Bioorg Med Chem, 2010).
Converted amounts (≈) assume the structure as drawn. The source made the active and inactive calls. No cut-off for these calls is given here. Square brackets hold non-standard residues; d marks the D form. Peptide text beside a SMILES is read from it. Nphe = O=C(O)CNCc1ccccc1; Nlys = NCCCCNCC(=O)O

Tests used:
[1] = tested on: Candida albicans; experiment: Antimicrobial activity against Candida albicans ATCC 90029 after 48 hrs by broth microdilution method; type: functional; conditions: ATCC 90029, 48 h
Procedure, shortened: (§1)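 Fungi grown on Sabouraud agar at 30 °C for 48 h, suspended in PBS, turbidity read at 600 nm and adjusted in RPMI-1640. Twofold serial dilutions made in RPMI-1640, inoculum ~5 × 10⁴ cells/mL, incubated 30 °C for 48 h. MIC is the lowest concentration giving complete inhibition of visible growth, following NCCLS broth microdilution guidelines.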

[2] = tested on: Candida albicans; experiment: Antimicrobial activity against Candida albicans L21 after 48 hrs by broth microdilution method; type: functional; conditions: L21, 48 h; procedure, shortened: as §1
[3] = tested on: Cryptococcus neoformans; experiment: Antimicrobial activity against Cryptococcus neoformans ATCC 90112 after 48 hrs by broth microdilution method; type: functional; conditions: ATCC 90112, 48 h; procedure, shortened: as §1
[4] = tested on: Cryptococcus neoformans; experiment: Antimicrobial activity against Cryptococcus neoformans L1 after 48 hrs by broth microdilution method; type: functional; conditions: L1, 48 h; procedure, shortened: as §1
[5] = tested on: Escherichia coli; experiment: Antimicrobial activity against Escherichia coli ATCC 25922 after 18 hrs by broth microdilution method; type: functional; conditions: ATCC 25922, 18 h
Procedure, shortened: (§2)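 Strains grown at 37 °C in Mueller–Hinton broth and tested in logarithmic phase. Twofold serial dilutions made in MH broth, inoculum ~2.5 × 10⁵ cells/mL, incubated overnight (18 h) at 37 °C. MIC is the lowest concentration giving complete inhibition of visible growth, following NCCLS broth microdilution guidelines.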

[6] = tested on: Salmonella typhimurium; experiment: Antimicrobial activity against Salmonella Typhimurium ATCC 14028 after 18 hrs by broth microdilution method; type: functional, Salmonella enterica subsp. enterica serovar Typhimurium; conditions: Salmonella enterica, ATCC 14028, 18 h; procedure, shortened: as §2
[7] = tested on: Staphylococcus aureus; experiment: Antimicrobial activity against Staphylococcus aureus ATCC 25923 after 18 hrs by broth microdilution method; type: functional; conditions: ATCC 25923, 18 h; procedure, shortened: as §2
[8] = Toxicity in human RBCs assessed as induction of hemolysis at 20 uM relative to untreated control; type: cell-based, Erythrocyte; conditions: red blood cells (RBCs)
[9] = tested on: Debaryomyces hansenii; experiment: Antimicrobial activity against Candida famata SA550 after 48 hrs by broth microdilution method; type: functional; conditions: SA550, 48 h; procedure, shortened: as §1
[10] = Toxicity in human RBCs assessed as induction of hemolysis at 100 uM relative to untreated control; type: cell-based; conditions: erythrocyte
Procedure, shortened: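 Erythrocytes taken from fresh human blood anticoagulated with citrate-dextrose. A 0.5% (v/v) suspension in 10 mM phosphate buffer pH 7.4 with 139 mM NaCl was incubated with 100 µM cyclopeptoid for 60 min at 37 °C. Reaction stopped with cold buffer, centrifuged at 10,000g for 1 min, and the supernatant collected.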

[11] = tested on: Candida albicans; experiment: Membrane permeabilizing effect in Candida albicans ATCC 90029 assessed as propidium iodide uptake at 100 uM after 120 mins by flow cytometry; type: functional, organism-based
Procedure, shortened: (§3)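 Candida subcultured on Sabouraud agar, diluted in RPMI-1640 to 1 × 10⁵ cells/mL and incubated with peptoid at 30 °C for various times. Propidium iodide (final 10 µg/mL) added, 4 min at 30 °C, then flow cytometry with ≥10,000 events. Read-out is % PI-positive cells, background (no peptoid) subtracted; triplicates, mean ± SD.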

[12] = tested on: Candida albicans; experiment: Membrane permeabilizing effect in Candida albicans ATCC 90029 assessed as propidium iodide uptake at 100 uM after 120 to 240 mins by flow cytometry; type: functional; procedure, shortened: as §3
[13] = tested on: Candida albicans; experiment: Membrane permeabilizing effect in Candida albicans ATCC 90029 assessed as propidium iodide uptake at 250 uM after 30 to 240 mins by flow cytometry; type: functional, organism-based; procedure, shortened: as §3
[14] = tested on: Escherichia coli; experiment: Membrane permeabilizing effect in Escherichia coli ATCC 25922 assessed as propidium iodide uptake at 250 uM after 180 mins by flow cytometry; type: functional, organism-based
Procedure, shortened: (§4)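 Log-phase bacteria at 1 × 10⁶ cells/mL in MH broth incubated with peptoid at 37 °C for various times. Propidium iodide (final 10 µg/mL) added, 4 min at 37 °C, then flow cytometry with ≥10,000 events. Read-out is % PI-positive cells, background (no peptoid) subtracted; triplicates, mean ± SD.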

[15] = tested on: Staphylococcus aureus; experiment: Membrane permeabilizing effect in Staphylococcus aureus ATCC 25923 assessed as propidium iodide uptake at 250 uM after 60 mins by flow cytometry; type: functional; procedure, shortened: as §4

MIC [1] [µM]	MIC [2] [µM]	MIC [3] [µM]	MIC [4] [µM]	MIC [5] [µM]	MIC [6] [µM]	MIC [7] [µM]	MIC [9] [µM]	SMILES	hemolysis at 20 µM [8] [%]	Activity [10]	Activity [11]	Activity [12] [%]	Activity [13]	Activity [14]	Activity [15] [%]
196 (≈ 200 µg/mL)	196 (≈ 200 µg/mL)	196 (≈ 200 µg/mL)	98 (≈ 100 µg/mL)	392 (≈ 400 µg/mL)	> 792	392 (≈ 400 µg/mL)	–	NCCCCN1CC(=O)N(CCOCc2ccccc2)CC(=O)N(CCOCc2ccccc2)CC(=O)N(CCCCN)CC(=O)N(CCOCc2ccccc2)CC(=O)N(CCOCc2ccccc2)CC1=O	–	–	–	–	–	–	–
–	–	–	–	–	–	–	–	CC[C@H](C)[C@H](NC(=O)CN)C(=O)NCC(=O)N[C@@H](C)C(=O)N[C@H](C(=O)N[C@@H](CC(C)C)C(=O)N[C@@H](CCCCN)C(=O)N[C@H](C(=O)N[C@@H](CC(C)C)C(=O)N[C@H](C(=O)N[C@H](C(=O)NCC(=O)N[C@@H](CC(C)C)C(=O)N1CCC[C@H]1C(=O)N[C@@H](C)C(=O)N[C@@H](CC(C)C)C(=O)N[C@H](C(=O)N[C@@H](CO)C(=O)N[C@@H](Cc1c[nH]c2ccccc12)C(=O)N[C@H](C(=O)N[C@@H](CCCCN)C(=O)N[C@@H](CCCNC(=N)N)C(=O)N[C@@H](CCCCN)C(=O)N[C@@H](CCCNC(=N)N)C(=O)N[C@@H](CCC(N)=O)C(=O)N[C@@H](CCC(N)=O)C(N)=O)[C@@H](C)CC)[C@@H](C)CC)[C@@H](C)O)[C@@H](C)O)C(C)C)C(C)C [MELITTIN]	> 90	–	–	–	–	–	–
465 (≈ 393 µg/mL)	232 (≈ 196 µg/mL)	232 (≈ 196 µg/mL)	116 (≈ 98 µg/mL)	465 (≈ 393 µg/mL)	465 (≈ 393 µg/mL)	465 (≈ 393 µg/mL)	–	NCCCCN1CC(=O)N(Cc2ccccc2)CC(=O)N(Cc2ccccc2)CC(=O)N(CCCCN)CC(=O)N(Cc2ccccc2)CC(=O)N(Cc2ccccc2)CC1=O (cyclo([Nlys][Nphe][Nphe][Nlys][Nphe][Nphe]))	–	–	–	–	–	–	–
> 1000	> 1000	> 1000	788 (≈ 680 µg/mL)	> 1000	> 1000	> 1000	–	NCCCCN(CC(=O)N(CC(=O)N(CC(=O)N(CCCCN)CC(=O)N(CC(=O)O)Cc1ccccc1)Cc1ccccc1)Cc1ccccc1)C(=O)CNCc1ccccc1 (H-[Nphe][Nlys][Nphe][Nphe][Nlys][Nphe]-OH)	–	–	–	–	–	–	–
> 1000	> 1000	> 1000	> 1000	> 1000	> 1000	> 1000	–	O=C1CN(Cc2ccccc2)C(=O)CN(Cc2ccccc2)C(=O)CN(Cc2ccccc2)C(=O)CN(Cc2ccccc2)C(=O)CN(Cc2ccccc2)C(=O)CN1Cc1ccccc1	–	–	–	–	–	–	–
12	12	47	99	786	> 1000	> 1000	12	NCCCCN1CC(=O)N(Cc2ccccc2)CC(=O)N(CCCCN)CC(=O)N(CCCCN)CC(=O)N(Cc2ccccc2)CC(=O)N(CCCCN)CC1=O.O=C(O)C(F)(F)F.O=C(O)C(F)(F)F.O=C(O)C(F)(F)F.O=C(O)C(F)(F)F (cyclo([Nlys][Nlys][Nphe][Nlys][Nlys][Nphe]))	–	Non-toxic	Active	50	–	–	–
> 1000	500 (≈ 394 µg/mL)	> 1000	> 1000	> 1000	> 1000	> 1000	> 1000	NCCCCNCC(=O)N(CCCCN)CC(=O)N(CCCCN)CC(=O)N(CCCCN)CC(=O)N(CCCCN)CC(=O)N(CCCCN)CC(=O)O	–	–	–	–	–	–	–
184	184	184	92	383	> 766	383	–	NCCCCN1CC(=O)N(CCOCc2ccccc2)CC(=O)N(CCCCN)CC(=O)N(CCOCc2ccccc2)CC(=O)N(CCCCN)CC(=O)N(CCOCc2ccccc2)CC1=O.O=C(O)C(F)(F)F.O=C(O)C(F)(F)F.O=C(O)C(F)(F)F	–	–	–	–	inactive	inactive	>40
10	5	> 1000	> 1000	> 1000	> 1000	> 1000	5	NCCCCN1CC(=O)N(CCCCN)CC(=O)N(CCCCN)CC(=O)N(CCCCN)CC(=O)N(CCCCN)CC(=O)N(CCCCN)CC1=O.O=C(O)C(F)(F)F.O=C(O)C(F)(F)F.O=C(O)C(F)(F)F.O=C(O)C(F)(F)F.O=C(O)C(F)(F)F.O=C(O)C(F)(F)F	–	Non-toxic	–	–	–	–	–
360 (≈ 374 µg/mL)	360 (≈ 374 µg/mL)	180 (≈ 187 µg/mL)	90 (≈ 93.5 µg/mL)	360 (≈ 374 µg/mL)	720 (≈ 748 µg/mL)	> 720	–	NCCCCN(CC(=O)N(CCOCc1ccccc1)CC(=O)N(CCOCc1ccccc1)CC(=O)N(CCCCN)CC(=O)N(CCOCc1ccccc1)CC(=O)O)C(=O)CNCCOCc1ccccc1	–	–	–	–	–	–	–
> 1000	> 1000	> 1000	> 1000	> 1000	> 1000	> 1000	–	O=C1CN(CCOCc2ccccc2)C(=O)CN(CCOCc2ccccc2)C(=O)CN(CCOCc2ccccc2)C(=O)CN(CCOCc2ccccc2)C(=O)CN(CCOCc2ccccc2)C(=O)CN1CCOCc1ccccc1	–	–	–	–	–	–	–
> 1000	> 1000	> 1000	> 1000	> 1000	> 1000	> 1000	> 1000	NCCCCN(CC(=O)O)C(=O)CN(CCCCN)C(=O)CN(Cc1ccccc1)C(=O)CN(CCCCN)C(=O)CN(CCCCN)C(=O)CNCc1ccccc1	–	–	–	–	–	–	–
